Data on 22 compounds can be found in article PMC9309012 (Journal of medicinal chemistry, 2021).

The subject of data set [1] is HeLa cells. Nature of the data set: Cytotoxicity assay in human HeLa cells. Format: cell-based. The following applies: for human cytotoxicity: HeLa cells, 48 h, described in words (Fig. 2-4).
Data set [2] has as its system T. vaginalis strains (four MzS, four MzR). Nature of the data set: Drug susceptibility of Mz-sensitive and Mz-resistant T. vaginalis lines. Format: cell-based, Trichomonas vaginalis. The following applies: for activity against Mz-resistant T. vaginalis lines: four Mz-resistant clinical isolates. The procedure, abridged:
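Trophozoites were cultured at 37 °C in TYM Diamond's medium with 180 μM ferrous ammonium sulphate. Compound stocks were diluted in PBS to 75 μM, then serially diluted 1:3. Plates held 5 × 10^3 trophozoites/well and were incubated 24 h at 37 °C anaerobically. ATP luminescence (BacTiter-Glo) read growth and viability, and curves gave EC50. Replicates: n≥3, mean + SEM. MzS versus MzR groups were compared by unpaired t-test.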

Data set [3] has as its system T. vaginalis F1623. Nature of the data set: T. vaginalis 24 h growth and survival assay. Format: cell-based, Trichomonas vaginalis. The following applies: for trichomonacidal activity: T. vaginalis F1623, 24 h, described in words (Fig. 2-4); for reduced trichomonacidal activity compared to the chloride counterparts: bromide and iodide vs chloride complexes (4, 10).
The subject of data set [4] is T. foetus. Nature of the data set: In vitro activity against T. foetus. The settings on record: compared with T. vaginalis F1623. Format: cell-based.
Data set [5] relates to T. vaginalis F1623. The following applies: previously discovered; cited from earlier work.
In data set [6] the test system is TrxR in T. vaginalis. The settings on record: read-out: IC50, TrxR inhibition; cited from earlier work.
In data set [7] the test system is sensitive T. vaginalis strain. Nature of the data set: Synergy of gold. Format: cell-based, Trichomonas vaginalis. The settings on record: 24 h.
The test system of data set [8] is T. foetus D1. Nature of the data set: Murine vaginal trichomonad infection model. The following applies: 4 days after infection, Wright-Giemsa stain. Format: in vivo, BALB/cJ mice.
For data set [9] the following is noted: intravaginal administration compared to a single oral dose; cited from earlier work.
The mark [10] stands for this setting: tributyl vs triethyl phosphine compound.

“Also recorded” adds a separate entry of the source.

As for `C[P+](C)(C)[Au-][Cl]` [Compound 10, (Tri-n-methylphosphine)gold(I) chloride], in data set [1], the human cytotoxicity entry is recorded as “decreased human cytotoxicity”. Besides, the “activity against Mz-resistant T. vaginalis lines” value in data set [2] is given as “sensitive”. Further, the trichomonacidal activity entry in data set [3] is reported as “low μM range”. Further, in data set [4], the “activity against T. foetus in vitro” value is listed as “as active against T. foetus in vitro as they were against T. vaginalis”.
As to “(Trimethylphosphine)gold(I) bromide [Compound 23]”, in data set [3], the “reduced trichomonacidal activity compared to the chloride counterparts” value (“reduced trichomonacidal activity” for short) was 5- to 10 fold.
In the case of `CC(C)(C)[PH+](C(C)(C)C)C(C)(C)C.[Cl][Au]` [Compound 17, (Tri-tert-butylphosphine)gold(I) chloride], the human cytotoxicity entry in data set [1] is “inactive”. Also, the trichomonacidal activity entry in [3] was “inactive”.
As for “Bis(triethylphosphine)gold(I) chloride [Compound 14]”, the human cytotoxicity entry in [1] was “as or moderately more active”. Besides, the trichomonacidal activity result in data set [3] is reported as “as or moderately more active”.
With “(1-Thio-β-D-glucopyranosato) (triethylphosphine) gold(I) [Compound 1]”, in [1], the human cytotoxicity result is given as “toxic in human cells”. Besides, the trichomonacidal activity result in [3] is recorded as “improved trichomonacidal activity similar to AF”.
As for `CC[P](CC)(CC)[Au][c]1n(-c2c(C)cc(C)cc2C)cc[n+]1-c1c(C)cc(C)cc1C.[Cl-]` [Compound 3, [Triethylphosphine-(bis(2,4,6-trimethylphenyl)imidazol-2-ylidene)]gold(I) chloride], in [1], the human cytotoxicity entry is on record as “strongly increased human cytotoxicity”. Further, the trichomonacidal activity entry in [3] is “did not enhance trichomonacidal activity”.
On to “(Triethylphosphine)gold(I) bromide [Compound 24]”, for which the “reduced trichomonacidal activity” value in data set [3] is 5- to 10 fold.
On to “(Tri-n-butylphosphine)gold(I) chloride [Compound 9]”, for which the human cytotoxicity result in data set [1] is “abolished all activity; also recorded: inactive”. For the same compound, in [3], the trichomonacidal activity entry is “abolished all activity; also recorded: inactive”.
“(Triisopropylphosphine)gold(I) chloride [Compound 12]”: in data set [1], the human cytotoxicity result is listed as “decreased human cytotoxicity”. The trichomonacidal activity result in [3] is given as “low μM range”.
In the same order, the values of `CC(C)[P+]([Au-][P+](C(C)C)(C(C)C)C(C)C)(C(C)C)C(C)C.[Cl-]` [Compound 16, Bis(triisopropylphosphine)gold(I) chloride] are “as or moderately more active” and “as or moderately more active”.
Regarding “(Trimethylphosphine)gold(I) iodide [Compound 25]”, in data set [3], the “reduced trichomonacidal activity” value is 5- to 10 fold.
Turning to “(Tri-n-propylphosphine)gold(I) chloride [Compound 11]”, in data set [1], the human cytotoxicity entry is on record as “decreased human cytotoxicity”. Also, the trichomonacidal activity entry in data set [3] is reported as “low μM range”.
As for `CC(=O)OC[C@H]1O[C@@H]([S-])[C@H](OC(C)=O)[C@@H](OC(C)=O)[C@@H]1OC(C)=O.CCP(CC)CC.[Au+]` [AF, reference compound], in data set [1], the human cytotoxicity result was “slightly more toxic against human cells than the parasite”. The “activity against T. vaginalis / trichomonads” value in data set [5] is recorded as “low μM range”. Moreover, in data set [6], the IC50 was about 100 nM. Besides, the “activity against Mz-resistant T. vaginalis lines” value in [2] was “sensitive”. In addition, in data set [4], the “activity against T. foetus in vitro” value is on record as “as active against T. foetus in vitro as they were against T. vaginalis”. Besides, the “interference or synergy with the activity of Mz” value in data set [7] is “neither compound 4 nor AF interfered or synergized”.
In the case of “(Triethylphosphine)gold(I) iodide [Compound 26]”, the “reduced trichomonacidal activity” value in data set [3] is given as 5- to 10 fold.
Regarding “(2,3,4,6-Tetra-O-acetyl-1-thio-β-D-galacotopyranosato)(butylphosphine) gold(I) [Compound 5]”, in data set [1] (setting [10]), the “lower activity against human cells than triethyl partner” value is on record as ~ 10 fold. Further, the “lower activity against T. vaginalis than triethyl partner” value in data set [3] (setting [10]) is given as ~ 10 fold.
Regarding `CCP(CC)CC.[Au+].[Cl-]` [Compound 4, (Tri-n-ethylphosphine)gold(I) chloride], in data set [1], the human cytotoxicity result is recorded as “markedly reduced human cytotoxicity; also recorded: decreased human cytotoxicity”. Moreover, in data set [8], the “histological analysis of vaginal tract” value is reported as “disappearance of T. foetus trophozoites from the vaginal lumen”. Also, in data set [2], the “activity against Mz-resistant T. vaginalis lines” value is “sensitive”. Also, the trichomonacidal activity entry in data set [3] is “slightly increased activity against T. vaginalis; also recorded: low μM range”. In addition, the “activity against T. foetus in vitro” value in [4] was “as active against T. foetus in vitro as they were against T. vaginalis”. Moreover, the “interference or synergy with the activity of Mz” value in [7] is recorded as “neither compound 4 nor AF interfered or synergized”.
With `OCC1OC([S-])C(O)C(O)C1O.[Au+]` (stereo not drawn) [ATG, 3,4,5-trihydroxy-6-(hydroxymethyl)oxane-2-thiolate gold (I), reference compound], in [3], the trichomonacidal activity result is “barely showed activity”.
The same measure, in the same setting: the same measure for `O.O=C([O-])CC([S-])C(=O)[O-].[Au+].[Na+].[Na+]` (stereo not drawn) [ATM, (1,2-Dicarboxyethylthio) disodium salt hydrate gold(I), reference compound]: “barely showed activity”.
On to `Cc1ncc([N+](=O)[O-])n1CCO` [Mz, metronidazole, reference compound], for which, in data set [9], the “decrease in systemic exposure” value is 96–98%. In data set [2] (four Mz-resistant lines compared to four susceptible lines), the “loss in Mz susceptibility” value is listed as 20- to 100 fold.
In the case of `CCC[P+](CCC)(CCC)[Au-][P+](CCC)(CCC)CCC.[Cl-]` [Compound 15, Bis(tri-n-propylphosphine)gold(I) chloride], the human cytotoxicity result in data set [1] is given as “as or moderately more active”. For the same compound, the trichomonacidal activity result in data set [3] is “as or moderately more active”.
As for `C[P+](C)(C)[Au-][P+](C)(C)C.[Cl-]` [Compound 13, Bis(trimethylphosphine)gold(I) chloride], the human cytotoxicity entry in data set [1] is recorded as “as or moderately more active”. Further, the trichomonacidal activity result in [3] is reported as “as or moderately more active”.
With `CC[P+](CC)(CC)[Au-][S]C(CC(=O)O)C(=O)O` (stereo not drawn) [Compound 2, S-Triethylphosphine gold(I) thiomalic acid], the human cytotoxicity result in data set [1] is “toxic in human cells”. The trichomonacidal activity result in [3] is on record as “improved trichomonacidal activity similar to AF”.

In general, IC50 refers to the point on the concentration scale where inhibition reaches its midpoint.
